Measurements taken from ChEMBL document CHEMBL4000256, “Light-Regulated NO Release as a Novel Strategy To Overcome Doxorubicin Multidrug Resistance” (ACS Med Chem Lett, 2017).
The source made the active and inactive calls. The rule behind the calls is not given here.

What was measured:
[1] = Induction of NO release in pH 7.4 PBS irradiated with 7 mW/cm2 light at 10 uM after 0.5 hrs in presence of calf thymus DNA by amperometric detection assay
In short: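 NO release recorded during alternating light (λexc 405 nm) and dark cycles. Solution at 10 μM in PBS (pH 7.4, 10 mM, 3% DMSO), with or without 18 μM ct-DNA.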

Homo sapiens [2] = species: Homo sapiens; assay: Inhibition of Pgp in 7 mW/cm'2 irradiated human M14 cells assessed as reduction in ATPase activity at 5 uM measured after 20 mins in presence of doxorubicin by immunoblotting
In short: (§1)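 M14 melanoma cells held 20 min at room temperature in PBS under 400 nm light (7 mW/cm2) with 5 μM compound, alone or with equimolar doxorubicin. Transporter ATPase activity then measured; n = 3.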

Homo sapiens [3] = species: Homo sapiens; assay: Inhibition of Pgp in 7 mW/cm'2 irradiated human M14 cells assessed as nitration of tyrosine in pgp at 5 uM measured after 20 mins in presence of doxorubicin by immunoblotting
In short: (§2)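 M14 melanoma cells held 20 min at room temperature in PBS under 400 nm light (7 mW/cm2) with 5 μM compound, alone or with equimolar doxorubicin. Nitrated ABC transporters (Pgp, MRP1, MRP4, BCRP) detected by immunoblot.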

[4] = biological target: T1, Broad substrate specificity ATP-binding cassette transporter ABCG2 (Homo sapiens, UniProt Q9UNQ0); assay: Inhibition of BCRP in 7 mW/cm'2 irradiated human M14 cells assessed as reduction in ATPase activity at 5 uM measured after 20 mins in presence of doxorubicin by immunoblotting; in short: as §1
T1 sequence (Q9UNQ0 whole entry): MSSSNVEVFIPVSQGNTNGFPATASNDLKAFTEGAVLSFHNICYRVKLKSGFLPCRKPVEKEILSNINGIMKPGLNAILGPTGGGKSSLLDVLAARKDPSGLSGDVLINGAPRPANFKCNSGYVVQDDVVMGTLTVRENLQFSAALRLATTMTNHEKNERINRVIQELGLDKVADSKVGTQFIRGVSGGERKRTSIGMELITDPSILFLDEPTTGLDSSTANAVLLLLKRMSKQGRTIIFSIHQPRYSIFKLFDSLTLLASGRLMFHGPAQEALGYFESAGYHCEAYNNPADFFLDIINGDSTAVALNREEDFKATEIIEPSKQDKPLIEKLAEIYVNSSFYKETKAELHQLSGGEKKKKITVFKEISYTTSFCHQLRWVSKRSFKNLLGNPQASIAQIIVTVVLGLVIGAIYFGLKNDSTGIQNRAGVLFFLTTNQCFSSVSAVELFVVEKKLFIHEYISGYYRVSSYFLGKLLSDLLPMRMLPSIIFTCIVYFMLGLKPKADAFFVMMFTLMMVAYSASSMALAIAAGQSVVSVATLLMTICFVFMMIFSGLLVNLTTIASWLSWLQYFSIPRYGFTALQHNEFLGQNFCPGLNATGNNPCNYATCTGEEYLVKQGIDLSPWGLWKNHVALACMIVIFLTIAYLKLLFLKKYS

[5] = biological target: T1, Broad substrate specificity ATP-binding cassette transporter ABCG2; assay: Inhibition of BCRP in 7 mW/cm'2 irradiated human M14 cells assessed as nitration of tyrosine in BCRP at 5 uM measured after 20 mins in presence of doxorubicin by immunoblotting; in short: as §2
[6] = biological target: T2, ATP-binding cassette sub-family C member 4 (Homo sapiens, UniProt O15439); assay: Inhibition of MRP4 in 7 mW/cm'2 irradiated human M14 cells assessed as reduction in ATPase activity at 5 uM measured after 20 mins in presence of doxorubicin by immunoblotting; in short: as §1
T2 sequence (O15439 whole entry): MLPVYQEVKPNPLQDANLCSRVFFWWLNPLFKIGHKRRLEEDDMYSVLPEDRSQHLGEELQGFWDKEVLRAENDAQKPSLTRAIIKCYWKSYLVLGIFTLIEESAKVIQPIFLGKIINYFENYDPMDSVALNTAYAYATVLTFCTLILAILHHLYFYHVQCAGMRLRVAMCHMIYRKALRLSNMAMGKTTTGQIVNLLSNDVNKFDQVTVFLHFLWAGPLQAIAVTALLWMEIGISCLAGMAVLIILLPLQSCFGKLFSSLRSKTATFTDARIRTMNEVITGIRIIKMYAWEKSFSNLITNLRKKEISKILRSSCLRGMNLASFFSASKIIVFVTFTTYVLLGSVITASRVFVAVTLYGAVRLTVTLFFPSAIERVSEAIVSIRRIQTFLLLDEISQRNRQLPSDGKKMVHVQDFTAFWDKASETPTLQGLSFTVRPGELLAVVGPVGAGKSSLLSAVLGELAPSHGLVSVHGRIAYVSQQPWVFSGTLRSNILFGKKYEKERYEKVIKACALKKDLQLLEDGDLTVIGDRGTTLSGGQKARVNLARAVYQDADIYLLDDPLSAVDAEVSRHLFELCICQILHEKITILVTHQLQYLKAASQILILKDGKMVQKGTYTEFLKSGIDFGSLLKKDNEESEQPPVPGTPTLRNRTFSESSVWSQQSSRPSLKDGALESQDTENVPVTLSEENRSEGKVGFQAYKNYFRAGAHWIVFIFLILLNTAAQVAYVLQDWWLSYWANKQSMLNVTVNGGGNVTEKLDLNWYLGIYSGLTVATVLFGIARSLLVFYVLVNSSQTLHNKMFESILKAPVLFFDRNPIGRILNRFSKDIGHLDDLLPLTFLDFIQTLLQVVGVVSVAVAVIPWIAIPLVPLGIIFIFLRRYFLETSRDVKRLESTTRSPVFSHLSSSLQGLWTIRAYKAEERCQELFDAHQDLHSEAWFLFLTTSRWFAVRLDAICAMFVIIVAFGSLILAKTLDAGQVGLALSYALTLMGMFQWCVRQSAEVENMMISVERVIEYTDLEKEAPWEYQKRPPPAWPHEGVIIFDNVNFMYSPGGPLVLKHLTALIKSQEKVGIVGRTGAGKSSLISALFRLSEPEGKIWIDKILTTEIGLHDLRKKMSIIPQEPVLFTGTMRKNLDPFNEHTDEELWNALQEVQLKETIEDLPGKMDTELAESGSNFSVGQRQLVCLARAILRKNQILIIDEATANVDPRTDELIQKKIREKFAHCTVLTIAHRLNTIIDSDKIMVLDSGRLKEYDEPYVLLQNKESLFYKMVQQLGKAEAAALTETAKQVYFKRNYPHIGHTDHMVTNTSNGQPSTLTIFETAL

Structure (SMILES)	Activity [1]	inhibition (Homo sapiens [2])	inhibition (Homo sapiens [3])	inhibition (INH) [4]	inhibition (INH) [5]	inhibition (INH) [6]
COc1cccc2c1C(=O)c1c(O)c3c(c(O)c1C2=O)C[C@@](O)(C(=O)COC(=O)c1ccc(C(=O)NCCCNc2ccc([N+](=O)[O-])c(C(F)(F)F)c2)cc1)C[C@@H]3O[C@H]1C[C@H](N)[C@H](O)[C@H](C)O1.Cl	Active	–	–	–	–	–
NCCCNc1ccc([N+](=O)[O-])c(C(F)(F)F)c1	–	Active	Active	Active	Active	Active
